Screening data as filed in PubChem BioAssay.
An excerpt weighted towards active compounds, which were near 2% of everything screened.
Xi reactivation: activators of X-chromosome reactivation in mouse fibroblasts | activation, % at 7.58 µM | AID 743238 | 360,000 tested, 0.055% active | XiGFP mouse fibroblasts, % GFP-positive cells imaging, 3 d; cells co-treated with 5-aza-dC sensitizer; scaled so ellipticine positive control = 100%;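 active = mean normalized replicate activation at least 10% and every replicate at or above 10%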
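System: SV40-immortalized XiGFP fibroblast cells, line 68-5-11 / Incubation: 3-day compound exposure, then 15 min fixation at room temperature / Compound: single concentration per compound, delivered by pin transfer / Buffer or medium: DMEM plus 5-aza-dC sensitizer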
ARNT TACC3 PPI: disruptors of human ARNT/TACC3 interaction | AlphaScreen His-ARNT PAS-B/GST-TACC3 binding, luminescence; TACC3 fragment carries E629A point mutation | inhibition, % at 9.99 µM | 390,000 tested, 0.66% active | AID 623870;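 active = mean inhibition of replicates at least 50% and at least half of replicates each reaching 50%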
sPLA2-III inh: Inhibits HGIII-sPLA2 liposome hydrolysis, primary screen. Q9NZ20. QFRET BODIPY PC-A2 liposome hydrolysis, fluorescence. inhibition, % at 12.2 µM. 370,000 tested, 0.56% active;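 active = inhibition above mean plus 3 SD of compounds lying within the high and low control bounds, cut at about 19% in these data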
SR-BI DiI-HDL act: SR-BI HDL lipid transfer activation | CHO ldlA[mSR-BI] cells, DiI-HDL uptake fluorescence, 3 h; 100 = double the neutral-control signal | activation, % at 12.5 µM | 320,000 tested, 0.096% active | AID 504775;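 active = mean replicate activation of at least 60% and every replicate at or above 60%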
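Material: SR-BI-overexpressing, LDLR-lacking CHO cells; schedule: compound exposure 3 h, 37 °C; reagent: DiI-labelled HDL at 10 µg/mL final; technique: bottom-read fluorescence, 550/595 nm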
NSD2 inh: NSD2 (human) methyltransferase inhibition | 310,000 tested, 0.54% active | inhibition, % at 12.5 µM | NSD2 peptide methylation, AlphaScreen, 120 min | AID 743445 | O96028; in the data active = inhibition above about 50%
SR-BI DiI inh: blocks mouse SR-BI lipid uptake from DiI-HDL; Q61009; ldlA[mSR-BI] CHO cells, DiI-HDL uptake fluorescence, 3 h; inhibition, % at 12.5 µM; 320,000 tested, 0.96% active;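 active = mean replicate inhibition of at least 70% and a set share of replicates each scoring 70 or more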
A number is an active result.

`CN(C(=O)c1cccc(NC(=O)Cc2ccc(NC(=O)C3CCCN(C(=O)C4CCCC4)C3)cc2)c1)C1CCCCC1` (centres undefined) gave Xi reactivation inactive, ARNT TACC3 PPI inactive, sPLA2-III inh inactive, SR-BI DiI-HDL act inactive and SR-BI DiI inh 83.
`COCCCNc1ccn2nc(-c3ccccc3)cc2n1` gave Xi reactivation inactive, sPLA2-III inh inactive and NSD2 inh inactive.
Cc1ccc(NC(=S)NCCc2ccc(F)cc2)c(C)c1 was read as Xi reactivation inactive, ARNT TACC3 PPI inactive, sPLA2-III inh inactive, SR-BI DiI-HDL act inactive, NSD2 inh inactive and SR-BI DiI inh inactive.
For COc1ccc(COc2ccccc2C(=O)NCc2ccccc2)cc1F the results were Xi reactivation 23, ARNT TACC3 PPI inactive, sPLA2-III inh inactive, SR-BI DiI-HDL act inactive, NSD2 inh inactive and SR-BI DiI inh inactive.
For COc1ccc(OC)c(NC(=O)CN(Cc2ccccc2)S(C)(=O)=O)c1 the results were Xi reactivation inactive, ARNT TACC3 PPI inactive, sPLA2-III inh inactive, SR-BI DiI-HDL act inactive, NSD2 inh inactive and SR-BI DiI inh inactive.
CCc1nnc2sc(-c3ccc(NC(=O)CSc4ccc(Cl)cc4)cc3)nn12 was read as ARNT TACC3 PPI inactive, sPLA2-III inh inactive, NSD2 inh inactive and SR-BI DiI inh 77.1.
Screening COc1ccc(CC(=O)Nc2cc3oc4ccccc4c3cc2OC)cc1 returned Xi reactivation inactive, ARNT TACC3 PPI inactive, sPLA2-III inh inactive, SR-BI DiI-HDL act inactive, NSD2 inh inactive and SR-BI DiI inh inactive.
O=C(CCN1C(=O)C2CC=CCC2C1=O)OCC(=O)c1ccc(F)cc1 (centres undefined) was read as Xi reactivation inactive, ARNT TACC3 PPI inactive, sPLA2-III inh inactive, SR-BI DiI-HDL act inactive, NSD2 inh inactive and SR-BI DiI inh inactive.
For COc1ccc(-c2cc(C(=O)Nc3c(C)nn(Cc4ccccc4)c3C)no2)cc1 the results were ARNT TACC3 PPI inactive, sPLA2-III inh inactive, SR-BI DiI-HDL act inactive, NSD2 inh inactive and SR-BI DiI inh 76.
For Cc1ccc(S(=O)(=O)N(C)c2ccc(C)c([N+](=O)[O-])c2)cc1 the results were Xi reactivation 21, ARNT TACC3 PPI inactive, sPLA2-III inh inactive, SR-BI DiI-HDL act inactive, NSD2 inh inactive and SR-BI DiI inh inactive.
C[C@@H]1CN([C@@H](C)CO)S(=O)(=O)c2ccc(C#Cc3ccc(F)cc3)cc2O[C@@H]1CN(C)S(C)(=O)=O was read as Xi reactivation inactive and ARNT TACC3 PPI inactive.
`NC(=O)c1ccnc2c(O)cccc12` gave Xi reactivation inactive, ARNT TACC3 PPI 73, sPLA2-III inh inactive, SR-BI DiI-HDL act inactive and SR-BI DiI inh inactive.
O=C(COC(=O)c1ccco1)Nc1nnc(-c2ccccc2)o1 was read as Xi reactivation inactive, ARNT TACC3 PPI 60, sPLA2-III inh inactive, SR-BI DiI-HDL act inactive, NSD2 inh inactive and SR-BI DiI inh inactive.
Screening COc1cccc(-c2csc(NC(=O)Nc3ccccc3)n2)c1 returned Xi reactivation inactive, ARNT TACC3 PPI inactive, sPLA2-III inh inactive, SR-BI DiI-HDL act inactive, NSD2 inh inactive and SR-BI DiI inh 77.
Cc1nc2cccc(C(=O)Oc3ccc([N+](=O)[O-])cc3)c2o1 was read as Xi reactivation inactive, ARNT TACC3 PPI inactive, sPLA2-III inh inactive, SR-BI DiI-HDL act inactive, NSD2 inh inactive and SR-BI DiI inh inactive.
`O=C(NC1=NN(c2ccccc2)CC1)Nc1ccccc1F` gave Xi reactivation 50, ARNT TACC3 PPI inactive, sPLA2-III inh inactive, SR-BI DiI-HDL act inactive, NSD2 inh inactive and SR-BI DiI inh inactive.
COc1cc(OC)c(/C=N/NC(=O)c2ccc(NC(C)=O)cc2)cc1Br was read as Xi reactivation inactive, ARNT TACC3 PPI inactive, sPLA2-III inh inactive, SR-BI DiI-HDL act inactive, NSD2 inh inactive and SR-BI DiI inh inconclusive.
`Cc1cc(C)n(-c2ccc(C(=O)Nc3ccccc3N3CCOCC3)cc2)n1` gave ARNT TACC3 PPI inactive, sPLA2-III inh inactive, SR-BI DiI-HDL act inactive, NSD2 inh inactive and SR-BI DiI inh 80.
CC(=O)Nc1ccc(C(=O)Nc2nc(-c3ccccn3)cs2)cc1 was read as Xi reactivation inactive, sPLA2-III inh inactive, SR-BI DiI-HDL act inactive, NSD2 inh inactive and SR-BI DiI inh inactive.
For CCOc1ccc(-c2c(C(=O)N/N=C/c3ccc(OC(C)C)cc3)nnn2-c2nonc2N)cc1 the results were Xi reactivation inactive, ARNT TACC3 PPI inactive, sPLA2-III inh inactive, SR-BI DiI-HDL act inactive, NSD2 inh inactive and SR-BI DiI inh 77.
`Cc1[nH]n(-c2ccccc2)c(=O)c1C(=O)c1ccc([N+](=O)[O-])cc1` gave Xi reactivation inactive, ARNT TACC3 PPI inactive, sPLA2-III inh inactive, SR-BI DiI-HDL act inactive, NSD2 inh inactive and SR-BI DiI inh inactive.
For O=C(Nc1nc(-c2cccc3ccccc23)cs1)c1ccc2c(c1)S(=O)(=O)c1ccccc1C2=O the results were Xi reactivation inactive, sPLA2-III inh inactive, SR-BI DiI-HDL act inactive, NSD2 inh inactive and SR-BI DiI inh 72.5.
`Nc1nc(CN2CCN(C(c3ccccc3)c3ccccc3)CC2)nc(Nc2ccccc2)n1` gave Xi reactivation inactive, ARNT TACC3 PPI inactive, sPLA2-III inh inactive, SR-BI DiI-HDL act inactive, NSD2 inh inactive and SR-BI DiI inh inactive.
For CN=c1sc2ccccc2n1CC(O)c1ccccc1 (centres undefined) the results were Xi reactivation inactive, ARNT TACC3 PPI inactive, sPLA2-III inh inactive, SR-BI DiI-HDL act inactive, NSD2 inh inactive and SR-BI DiI inh inactive.
Screening Nc1nc(N)nc(-c2ccccn2)n1 returned ARNT TACC3 PPI 64, sPLA2-III inh inactive, SR-BI DiI-HDL act inactive, NSD2 inh inactive and SR-BI DiI inh inactive.
Screening COc1ccc(C)cc1NC(=O)CCCNC(=O)Cn1cnc2sc(C)c(C)c2c1=O returned Xi reactivation inactive, ARNT TACC3 PPI inactive, sPLA2-III inh inactive, SR-BI DiI-HDL act inactive, NSD2 inh inactive and SR-BI DiI inh 78.
Cc1ccc2[nH]c(C(=O)N/N=C/c3ccccc3C(=O)O)c(-c3ccccc3)c2c1 was read as Xi reactivation inactive, ARNT TACC3 PPI inactive, sPLA2-III inh inactive, SR-BI DiI-HDL act inactive, NSD2 inh inactive and SR-BI DiI inh inactive.
For CC(=O)c1ccc(-c2ccc(C(=O)Nc3nc(-c4ccccn4)cs3)o2)cc1 the results were Xi reactivation inactive, ARNT TACC3 PPI 50, sPLA2-III inh inactive, SR-BI DiI-HDL act inactive, NSD2 inh inactive and SR-BI DiI inh 81.
Screening NNC(=O)c1oc2nc(-c3ccc(Cl)cc3)cc(-c3ccccc3)c2c1N returned Xi reactivation inactive, ARNT TACC3 PPI inactive, sPLA2-III inh inactive, SR-BI DiI-HDL act inactive, NSD2 inh inactive and SR-BI DiI inh 106.
C[C@@H]1CCCCO[C@@H](CN(C)C(=O)CCCN(C)C)[C@@H](C)CN([C@@H](C)CO)C(=O)c2cc(N(C)C)ccc2O1 was read as Xi reactivation inactive and ARNT TACC3 PPI inactive.
